Assay results: ChEMBL document CHEMBL1135475, “One-pot synthesis of benzo[b]furan and indole inhibitors of tubulin polymerization” (J Med Chem, 2002)

Experiments:
Tubulin = Tubulin (Bos taurus, UniProt Q6B856+Q862L2+Q862F3); test: Inhibition of tubulin (10 uM) polymerization, after a 20 min incubation at 30 degrees Centigrade; assay type: functional
Tubulin (Bos taurus) = Tubulin (Bos taurus) (UniProt Q6B856+Q862L2+Q862F3); test: Percent inhibition of 5 uM of [3H]colchicine binding to 1 uM of tubulin by 5 uM of compound after a 10 minute incubation at 37 degrees C; assay type: protein assay
Method in brief: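 Tubulin purified to electrophoretic homogeneity from bovine brain, used at 1.0 µM with [3H]colchicine and inhibitor both at 5.0 µM. […] At least two independent experiments per compound.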

| Structure (SMILES) | IC50 (Tubulin) [µM] | inhibition (Tubulin (Bos taurus)) [%] |
| --- | --- | --- |
| COc1ccc(-c2oc3cc(OC)ccc3c2-c2cc(OC)c(OC)c(OC)c2)cc1 | > 40 |  |
| COc1ccc(-c2oc3cc(OC)ccc3c2C(=O)c2cc(OC)c(OC)c(OC)c2)cc1 |  | 77 |
| COc1ccc2c(C(=O)c3cc(OC)c(OC)c(OC)c3)c(-c3ccc(OC)c(O)c3)sc2c1 |  | 21 |
